Key:
HCT-116 = assay: Antiproliferative activity against human HCT-116 cells assessed as inhibition of cell viability measured for 48 hrs by microplate reader based MTT assay; type: functional; conditions: HCT-116, 48 h
Method in brief: (§1)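 Cells grown in RPMI-1640 with 10% FBS and seeded at 5000 cells/well. After overnight attachment, compound was added in medium with 0.1% DMSO for 48 h at 37 °C. Read-out was MTT for HCT-116, B16-F10 and A549, and CCK-8 for Jurkat (0.5 mg/mL, 4 h), with absorbance at 570 nm. IC50 from nonlinear regression; at least three independent experiments.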

B16-F10 = assay: Antiproliferative activity against mouse B16-F10 cells assessed as inhibition of cell viability measured for 48 hrs by microplate reader based MTT assay; type: functional; conditions: B16-F10, 48 h; method in brief: as §1
Jurkat = assay: Antiproliferative activity against human Jurkat cells assessed as inhibition of cell viability measured for 48 hrs by microplate reader based CCK-8 assay; type: functional
A549 = assay: Antiproliferative activity against human A549 cells assessed as inhibition of cell viability measured for 48 hrs by microplate reader based CCK-8 assay; type: functional; conditions: A549, 48 h
Histone deacetylase 1 = Histone deacetylase 1 (Homo sapiens, UniProt Q13547); assay: Inhibition of full length recombinant human HDAC1 (1 to 482 residues) expressed in Baculovirus system using Ac-Leu-Gly-Lys (Ac)-AMC as substrate pretreated for 5 mins followed by substrate addition and measured after 30 mins
Chain of Histone deacetylase 1 (Q13547 whole entry, the tested form may be a part): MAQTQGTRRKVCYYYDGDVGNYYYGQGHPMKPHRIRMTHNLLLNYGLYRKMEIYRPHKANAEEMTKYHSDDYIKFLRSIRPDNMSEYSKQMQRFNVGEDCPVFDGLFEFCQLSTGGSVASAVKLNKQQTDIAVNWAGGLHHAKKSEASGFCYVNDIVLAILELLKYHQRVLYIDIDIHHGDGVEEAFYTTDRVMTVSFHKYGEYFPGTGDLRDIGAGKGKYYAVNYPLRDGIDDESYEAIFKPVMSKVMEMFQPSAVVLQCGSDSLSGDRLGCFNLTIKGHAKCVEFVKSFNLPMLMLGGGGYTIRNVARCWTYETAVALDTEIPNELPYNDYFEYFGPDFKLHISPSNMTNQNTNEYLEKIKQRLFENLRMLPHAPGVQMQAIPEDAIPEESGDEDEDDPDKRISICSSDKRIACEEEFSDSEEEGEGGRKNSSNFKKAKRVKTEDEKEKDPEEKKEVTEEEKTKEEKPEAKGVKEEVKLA

Histone deacetylase 3 = Histone deacetylase 3 (Homo sapiens, UniProt O15379); assay: Inhibition of recombinant HDAC3 (unknown origin) using Ac-Leu-Gly-Lys (Ac)-AMC as substrate pretreated for 5 mins followed by substrate addition and measured after 30 mins
Chain of Histone deacetylase 3 (O15379 whole entry, the tested form may be a part): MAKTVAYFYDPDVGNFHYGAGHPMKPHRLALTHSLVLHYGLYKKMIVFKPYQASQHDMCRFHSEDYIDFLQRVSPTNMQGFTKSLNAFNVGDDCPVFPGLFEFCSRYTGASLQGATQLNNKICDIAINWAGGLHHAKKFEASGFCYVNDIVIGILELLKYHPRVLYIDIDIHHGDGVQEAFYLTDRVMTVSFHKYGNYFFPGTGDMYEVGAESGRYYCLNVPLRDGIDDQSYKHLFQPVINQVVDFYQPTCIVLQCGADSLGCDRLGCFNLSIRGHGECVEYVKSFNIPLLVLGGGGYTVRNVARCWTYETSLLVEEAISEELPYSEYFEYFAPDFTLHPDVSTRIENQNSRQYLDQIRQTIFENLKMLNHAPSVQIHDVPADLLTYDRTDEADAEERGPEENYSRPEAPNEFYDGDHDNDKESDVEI

[1] = target: T1, Protein deacetylase HDAC6 (Homo sapiens, UniProt Q9UBN7); assay: Inhibition of full length N-terminal GST-tagged human recombinant HDAC6 (1 to 1215 residues) expressed in Baculovirus infected Sf9 cells using Ac-Leu-Gly-Lys (Ac)-AMC as substrate pretreated for 5 mins followed by substrate addition and measured after 30 mins
T1 sequence (Q9UBN7 whole entry): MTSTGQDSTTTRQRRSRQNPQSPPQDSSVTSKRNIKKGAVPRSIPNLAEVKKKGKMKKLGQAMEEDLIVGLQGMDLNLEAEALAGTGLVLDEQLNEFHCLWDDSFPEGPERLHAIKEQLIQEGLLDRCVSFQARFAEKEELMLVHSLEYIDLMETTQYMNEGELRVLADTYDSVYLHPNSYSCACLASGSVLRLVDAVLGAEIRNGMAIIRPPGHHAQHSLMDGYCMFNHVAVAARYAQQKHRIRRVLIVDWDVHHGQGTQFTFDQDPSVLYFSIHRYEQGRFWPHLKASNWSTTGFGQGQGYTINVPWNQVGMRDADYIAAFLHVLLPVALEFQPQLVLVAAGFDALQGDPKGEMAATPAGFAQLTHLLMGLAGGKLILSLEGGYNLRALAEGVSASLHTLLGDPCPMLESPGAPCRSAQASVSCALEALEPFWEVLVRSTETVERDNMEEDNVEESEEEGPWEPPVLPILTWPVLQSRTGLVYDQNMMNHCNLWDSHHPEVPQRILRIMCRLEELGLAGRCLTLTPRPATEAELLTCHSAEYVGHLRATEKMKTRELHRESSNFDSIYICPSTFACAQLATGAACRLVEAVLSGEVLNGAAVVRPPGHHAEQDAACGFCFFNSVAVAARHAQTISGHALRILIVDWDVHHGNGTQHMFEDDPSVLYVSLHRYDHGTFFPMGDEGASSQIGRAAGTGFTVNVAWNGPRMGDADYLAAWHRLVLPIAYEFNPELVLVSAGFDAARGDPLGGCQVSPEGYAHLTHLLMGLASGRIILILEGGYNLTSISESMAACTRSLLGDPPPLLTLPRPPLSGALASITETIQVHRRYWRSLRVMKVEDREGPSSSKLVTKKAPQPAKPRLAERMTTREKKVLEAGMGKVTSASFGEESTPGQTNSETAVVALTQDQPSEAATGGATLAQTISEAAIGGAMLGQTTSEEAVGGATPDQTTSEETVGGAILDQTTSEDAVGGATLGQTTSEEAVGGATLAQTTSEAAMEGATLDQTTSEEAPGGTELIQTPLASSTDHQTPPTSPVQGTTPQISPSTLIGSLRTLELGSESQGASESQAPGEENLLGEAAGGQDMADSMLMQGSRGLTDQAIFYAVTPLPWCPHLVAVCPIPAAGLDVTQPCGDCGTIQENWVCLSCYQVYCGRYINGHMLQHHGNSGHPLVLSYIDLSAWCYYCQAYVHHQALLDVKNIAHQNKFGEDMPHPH
Method in brief: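 HDAC6 at 15 ng/well in Tris buffer pH 8.0 with MgCl2, BSA, NaCl and KCl. Ten 3-fold dilutions preincubated 5 min at room temperature, then 10 μM Ac-Leu-Gly-Lys(Ac)-AMC for 30 min at 37 °C. IC50 by normalized dose–response nonlinear fit; performed at least three times.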

Histone deacetylase 7 = target: T2, Histone deacetylase 7 (Homo sapiens, UniProt Q8WUI4); assay: Inhibition of full length N-terminal GST-tagged human recombinant HDAC7 (501 to 952 residues) expressed in Baculovirus system using Ac-Leu-Gly-Lys (Ac)-AMC as substrate pretreated for 5 mins followed by substrate addition and measured after 30 mins
T2 sequence (Q8WUI4 whole entry): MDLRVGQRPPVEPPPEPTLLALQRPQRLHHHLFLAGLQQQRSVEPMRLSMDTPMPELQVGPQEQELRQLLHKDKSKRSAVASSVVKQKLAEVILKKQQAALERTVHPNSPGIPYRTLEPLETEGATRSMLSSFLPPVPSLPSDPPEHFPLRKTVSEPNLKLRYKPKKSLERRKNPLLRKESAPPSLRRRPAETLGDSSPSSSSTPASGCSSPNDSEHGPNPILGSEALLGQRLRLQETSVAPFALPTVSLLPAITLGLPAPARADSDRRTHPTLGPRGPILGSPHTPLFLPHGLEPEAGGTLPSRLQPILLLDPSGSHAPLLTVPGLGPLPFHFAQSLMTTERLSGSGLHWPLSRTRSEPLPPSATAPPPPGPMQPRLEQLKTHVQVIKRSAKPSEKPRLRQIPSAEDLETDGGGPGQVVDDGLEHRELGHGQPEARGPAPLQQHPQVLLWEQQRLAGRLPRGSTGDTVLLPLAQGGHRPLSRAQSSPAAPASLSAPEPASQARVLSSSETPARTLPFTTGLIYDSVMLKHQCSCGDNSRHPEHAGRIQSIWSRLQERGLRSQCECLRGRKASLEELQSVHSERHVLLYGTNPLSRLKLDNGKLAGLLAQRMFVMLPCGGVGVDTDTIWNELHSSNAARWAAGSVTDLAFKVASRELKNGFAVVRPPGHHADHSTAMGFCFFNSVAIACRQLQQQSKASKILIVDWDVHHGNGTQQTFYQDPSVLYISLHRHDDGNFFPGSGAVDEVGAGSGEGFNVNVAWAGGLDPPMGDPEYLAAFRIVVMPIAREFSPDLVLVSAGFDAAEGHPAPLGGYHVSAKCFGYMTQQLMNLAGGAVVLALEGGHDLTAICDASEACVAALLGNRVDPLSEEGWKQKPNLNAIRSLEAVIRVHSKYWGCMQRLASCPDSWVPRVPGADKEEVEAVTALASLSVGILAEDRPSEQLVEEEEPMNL

Histone deacetylase 8 = target: T3, Histone deacetylase 8 (Homo sapiens, UniProt Q9BY41); assay: Inhibition of full length C-terminal his-tagged human recombinant HDAC8 ([…]) expressed in baculovirus in Sf9 insect cells using Ac-Leu-Gly-Lys (Tfa)-AMC as substrate pretreated for 5 mins followed by substrate addition and measured after 30 mins
T3 sequence (Q9BY41 whole entry): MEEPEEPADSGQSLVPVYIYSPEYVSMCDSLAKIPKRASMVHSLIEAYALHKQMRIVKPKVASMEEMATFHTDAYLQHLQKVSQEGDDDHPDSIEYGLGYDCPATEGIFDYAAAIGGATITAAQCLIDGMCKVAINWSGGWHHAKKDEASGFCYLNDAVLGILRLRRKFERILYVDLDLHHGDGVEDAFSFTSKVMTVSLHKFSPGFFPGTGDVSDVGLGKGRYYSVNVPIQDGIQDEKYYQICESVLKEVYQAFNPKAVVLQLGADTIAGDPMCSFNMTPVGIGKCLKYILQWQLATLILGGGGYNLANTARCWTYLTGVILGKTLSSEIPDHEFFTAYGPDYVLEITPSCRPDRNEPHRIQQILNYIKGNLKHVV

Tubulin (Sus scrofa) = Tubulin (Sus scrofa) (UniProt P02554+P02550); assay: Inhibition of pig brain tubulin polymerization at 10 uM measured after 20 mins by spectrometric method relative to control
Chain of Tubulin (Sus scrofa) (P02550 whole entry, looked up): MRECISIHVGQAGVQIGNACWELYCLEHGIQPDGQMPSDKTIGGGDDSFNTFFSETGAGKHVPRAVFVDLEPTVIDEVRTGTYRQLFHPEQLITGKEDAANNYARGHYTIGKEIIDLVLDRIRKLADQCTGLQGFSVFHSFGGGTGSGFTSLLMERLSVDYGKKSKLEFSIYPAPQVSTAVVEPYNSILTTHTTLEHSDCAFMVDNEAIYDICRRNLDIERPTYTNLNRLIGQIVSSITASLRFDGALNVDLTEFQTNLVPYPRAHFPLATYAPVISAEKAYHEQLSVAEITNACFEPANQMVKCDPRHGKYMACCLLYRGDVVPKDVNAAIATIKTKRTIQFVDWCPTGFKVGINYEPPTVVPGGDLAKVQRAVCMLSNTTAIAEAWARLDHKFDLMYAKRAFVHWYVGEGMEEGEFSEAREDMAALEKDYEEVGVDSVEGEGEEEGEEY
Chain of Tubulin (Sus scrofa) (P02554 whole entry, looked up): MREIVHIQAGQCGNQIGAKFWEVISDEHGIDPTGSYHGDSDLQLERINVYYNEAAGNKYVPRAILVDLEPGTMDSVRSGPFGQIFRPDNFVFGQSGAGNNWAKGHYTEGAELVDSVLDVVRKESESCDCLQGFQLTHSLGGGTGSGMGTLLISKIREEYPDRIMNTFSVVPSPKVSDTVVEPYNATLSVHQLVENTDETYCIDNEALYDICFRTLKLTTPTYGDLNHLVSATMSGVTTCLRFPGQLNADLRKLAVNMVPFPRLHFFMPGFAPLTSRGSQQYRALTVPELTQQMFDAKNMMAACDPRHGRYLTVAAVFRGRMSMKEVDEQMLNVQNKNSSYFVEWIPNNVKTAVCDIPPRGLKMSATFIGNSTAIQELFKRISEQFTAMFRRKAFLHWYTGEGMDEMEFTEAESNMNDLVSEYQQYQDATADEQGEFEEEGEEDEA
Method in brief: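 Pig brain tubulin was purified by three assembly/disassembly cycles and then phosphocellulose chromatography. Compound at 10 μM in PEM buffer with 1 mM GTP and 5% glycerol at 37 °C. Polymerization followed at 340 nm; inhibition taken at 20 min versus vehicle control.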

[2] = Antiproliferative activity against human YCC-11 cells assessed as inhibition of cell viability; type: functional, cell-based
[3] = Antiproliferative activity against human YCC3/7 cells assessed as inhibition of cell viability; type: functional, cell-based
[4] = target: T4, Protein deacetylase HDAC6 (Homo sapiens) (UniProt Q9UBN7); assay: Inhibition of recombinant HDAC6 (unknown origin) at 1 uM relative to control
T4 sequence (whole entry): T1 sequence (Q9UBN7 whole entry)
Method in brief: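 Single-point test at 1 μM against recombinant HDAC6 (15 ng/well) in 25 mM Tris pH 8.0, 1 mM MgCl₂, 0.1 mg/mL BSA, 137 mM NaCl, 2.7 mM KCl. Compound preincubated 5 min at room temperature, then Ac-Leu-Gly-Lys(Ac)-AMC 10 μM, 30 min at 37 °C. Trypsin/TSA developer 30 min. Fluorescence read at ex 350−360/em 450−460 nm.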

Structure (SMILES)	IC50 (HCT-116)	IC50 (B16-F10)	IC50 (Jurkat)	IC50 (A549)	IC50 (Histone deacetylase 1)	IC50 (Histone deacetylase 3)	IC50 [1]	IC50 (Histone deacetylase 7)	IC50 (Histone deacetylase 8)	inhibition (Tubulin (Sus scrofa))	IC50 [2]	IC50 [3]	inhibition [4]
COc1cc(C(=O)c2csc(-c3ccc(NC(=O)/C=C/C(=O)Nc4ccccc4N)cc3)n2)cc(OC)c1OC	870 nM	3950 nM	260 nM	2980 nM	14400 nM	3960 nM	30200 nM	43000 nM	800 nM	67%	–	–	–
COc1cc(C(=O)c2csc(-c3ccc(OCCCC(=O)NO)cc3)n2)cc(OC)c1OC	100 nM	3830 nM	530 nM	1930 nM	6270 nM	9560 nM	1150 nM	–	8840 nM	39%	920 nM	1280 nM	> 50%
COc1cc(C(=O)c2csc(-c3ccc(/C=C/C(=O)NO)cc3)n2)cc(OC)c1OC	100 nM	1380 nM	20 nM	750 nM	8490 nM	19100 nM	1590 nM	–	2710 nM	47%	4090 nM	6140 nM	> 50%
